Compound activity (PubChem BioAssay)
A selection: hits, their analogues and other compounds. The true share with any hit is near 2.6%.
MITF TRPM1 HTS: MITF TRPM1 promoter activation in melanoma cells | activation, % at 12.5 µM | SK-MEL-5 TRPM1-promoter luciferase, 24 h; % of positive control, neutral wells = 0 | AID 588334 | hit rate 0.75% among 300,000;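 active = mean activation of at least 80% with every replicate also reaching 80%; inconclusive = mean reaches 80% but some replicate falls short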;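 also: 0% = neutral control wells and 100% = parthenolide positive control wells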
XiGFP reactiv: activators of X-chromosome reactivation in mouse fibroblasts; hit rate 0.055% among 360,000; XiGFP mouse fibroblasts, % GFP-positive cells imaging, 3 d; cells co-treated with 5-aza-dC sensitizer; scaled so ellipticine positive control = 100%; activation, % at 7.58 µM;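 active = mean normalized replicate activation at least 10% and every replicate at or above 10%; inconclusive = only one of the two criteria met; inactive = mean below 10% and not all replicates reach 10%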;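 also: 0% = median of on-plate neutral control wells and 100% = ellipticine 6 µM median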
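Material: XiGFP fibroblasts, SV40-immortalized. Buffer or medium: DMEM plus 5-aza-dC sensitizer. Compound: single concentration per compound, delivered by pin transfer. Times: 3 days compound exposure. Controls: ellipticine 6 µM.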
Vif imaging: HIV Vif inhibition. inhibition, % at 7.49 µM. hit rate 0.35% among 340,000. HEK293T cells, Vif self-association by quenched fluorescence, imaging, 24 h; in the data active = inhibition above about 50%, passing the limit was not always enough; inconclusive = no clear call, values can overlap the other calls; inactive = below about 31%
Wnt act: Wnt/beta-catenin pathway activation; hit rate 1.2% among 300,000; activation, % at 9.35 µM; Wnt/beta-catenin reporter cell assay, activator, plate reader; in the data active = activation above about 30%, passing the limit was not always enough; inconclusive = no clear call, values can overlap the other calls;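 also: 0% = neutral control wells and 100% = positive control wells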
esBAF inh: blocks esBAF chromatin remodeling in mouse ES cells; Bmi1-luciferase knock-in reporter, 24 h; 100% = twice the neutral-well signal; reporter increase, % at 12.5 µM; hit rate 2% among 350,000; in the data active = activation above about 40%; inconclusive = no clear call, values can overlap the other calls;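 also: 0% = median of the plate's neutral control wells and 100% = double that signal; a rise in the Bmi1 reporter signal indicates esBAF inhibition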
Active calls of the source: *; ? = inconclusive; · = no result given.

SMILES	MITF TRPM1 HTS	XiGFP reactiv	Vif imaging	Wnt act	esBAF inh
CCSc1nsc(NC(=O)Nc2ccccc2Cl)n1	·	0	-8	5	41*
O=c1[nH]c(COc2ccc(Cl)cc2Br)nc2ccccc12	71	0	-6	27	·
Cc1ccc(-c2n[nH]c(Cc3ccccc3)n2)cc1	?	0	-3	0	54*
O=C(Cc1ccccc1)Nc1ccc(N2CCOCC2)cc1	15	0	59*	26	·
O=C(Nc1sc2c(c1C(=O)O)CCC2)c1ccccc1	7	·	-1	?	53*
N#C/C(=N\Nc1ccccc1[N+](=O)[O-])C(=N)N1CCCCC1	57	0	1	54*	51*
CC(=O)Nc1ccc(NC(=O)COc2ccc3c(c2)CCC3)cc1	5	0	22	0	·
Cc1ccc(Cl)cc1N1CCN(C(c2ccc(C#N)cc2)c2nnnn2C2CCCC2)CC1 (centres undefined)	10	·	11	·	-11
N#C/C(=C\Nc1ccc2c(c1)OCCO2)c1nc2ccccc2[nH]1	77	·	·	·	44*
Cc1ccc(O)c(N=Cc2ccc(C)s2)c1	0	0	-11	·	59*
Cc1nc(SCC(=O)Nc2ccc3c(c2)OCO3)c(C#N)c2c1CCCC2	27	·	-8	3	35
O=C(NCC1CCCN1S(=O)(=O)c1cccs1)C(=O)Nc1ccccc1Cl (centres undefined)	29	0	-12	4	51*
N#C/C(=C\c1ccc(N2CCOCC2)o1)C(=O)NCCc1ccccc1	15	0	·	-2	8
COc1ccccc1S(=O)(=O)N[C@H]1CC[C@H](CCn2cc(C3CCCCC3)nn2)O[C@@H]1CO	·	0	·	·	8
Cc1ccc(-n2c(COc3ccccc3)nnc2SCC(=O)O)cc1	·	1	·	62*	-1
Cc1nnc(NC(=O)c2cccc(NC(=O)C(C)C)c2)s1	6	·	0	·	5
O=C(c1ccc(-c2ccccc2)cc1)N1CCN(c2ccccc2)CC1	73	0	12	12	51*
C[C@@H]1CN([C@H](C)CO)C(=O)c2cccc(NC(=O)c3cnccn3)c2O[C@@H]1CN(C)C(=O)Nc1ccc(F)cc1	·	0	·	·	-2
C[C@H]1CN([C@@H](C)CO)C(=O)c2c(c3ccccc3n2C)-c2ccccc2CO[C@H]1CN(C)Cc1ccncc1	·	0	·	·	-5
O=C(C[C@@H]1CC[C@H]2[C@@H](COC[C@@H](O)CN2C(=O)Nc2ccc(C(F)(F)F)cc2)O1)NCC1CCCCC1	·	0	·	·	4
Nc1cccc(-c2nc3ccccc3[nH]2)c1	61	·	-3	·	62*
COc1cc(/C=C/C(=O)O)cc(OC)c1	-11	·	-4	·	-2
Cc1noc(C)c1S(=O)(=O)N(C)C[C@@H]1OCCCC[C@@H](C)Oc2ccc(NC(=O)CCCN(C)C)cc2C(=O)N([C@@H](C)CO)C[C@H]1C	·	0	·	·	-4
COCC(=O)N1[C@H](CO)[C@H](c2ccc(-c3cccc(F)c3)cc2)C12CN(C(=O)C1CC1)C2	·	0	·	·	·
CN(C)c1ccc(/C=N\NC(=O)c2cccc3cc[nH]c23)cc1	·	0	13	10	54*
SMILES	MITF TRPM1 HTS	XiGFP reactiv	Vif imaging	Wnt act	esBAF inh
c1ccc(-n2ncc3c(NC4CCCCCC4)ncnc32)cc1	·	0	-19	24	55*
CO[C@@H]1CN(C)C(=O)c2ccc(NC(=O)C3CCCC3)cc2OC[C@H](C)N(C(C)=O)C[C@H]1C	·	0	·	·	5
Cc1csc(NC(=O)CSc2ncnc3c2cnn3-c2ccccc2Cl)n1	-30	·	73*	·	-4
COc1ccc(S(=O)(=O)N(C)C[C@H]2Oc3ccc(NC(=O)C4CC4)cc3CC(=O)N([C@H](C)CO)C[C@H]2C)cc1	·	0	·	·	-1
COc1ccc(CNC(=O)c2cc(-c3cccs3)on2)cc1	10	·	7	1	7
O=C(c1cnc(Cc2c[nH]c3ccccc23)c(I)c1)N1CCCCC1	·	0	-11	7	49*
COc1ccccc1C1CC(c2cccs2)=NN1C(=O)CCC(=O)O (centres undefined)	-15	0	-2	-2	4
O=C(NCc1cccs1)Nc1ccc2c(c1)OCO2	·	·	-13	·	63*
C[C@H](CO)N1C[C@H](C)[C@@H](CN(C)Cc2ccc(-c3ccccc3)cc2)Oc2ccc(NS(=O)(=O)c3cn(C)cn3)cc2CC1=O	·	0	·	·	·
COc1c(C(=O)Nc2ccc(Br)cn2)ccc2ccccc12	67	0	-16	29	49*
Cc1ccccc1CNC(=O)Cc1ccccc1[N+](=O)[O-]	30	0	·	25	42*
